Compound activity from PubChem BioAssay.
MrgX1 allo act: human MrgX1 positive allosteric modulation, primary screen; MrgX1-HEK293, Fluo-4 calcium flux, FDSS; stronger effect = higher value; AID 588675; Q96LB2; B-score at 10 µM; 0.63% of 310,000 active;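 active = plate-corrected calcium response at least 3 library SD above typical, normal starting fluorescence, not activating the receptor alone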;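 note: compound read alongside a low EC10 to EC30 dose of BAM8-22 agonist; peak minus trough fluorescence over baseline measured at the second addition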
Target sequence (Q96LB2 whole entry, looked up): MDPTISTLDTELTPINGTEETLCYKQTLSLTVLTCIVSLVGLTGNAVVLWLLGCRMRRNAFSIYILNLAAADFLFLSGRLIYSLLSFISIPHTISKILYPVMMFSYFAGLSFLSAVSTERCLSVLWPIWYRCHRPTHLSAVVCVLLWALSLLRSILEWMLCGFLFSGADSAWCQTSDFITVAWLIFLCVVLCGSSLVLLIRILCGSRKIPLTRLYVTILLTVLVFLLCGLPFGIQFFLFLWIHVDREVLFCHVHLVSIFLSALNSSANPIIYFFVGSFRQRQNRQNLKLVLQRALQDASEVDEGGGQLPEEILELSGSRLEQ
MrgX1 ag: human MrgX1 receptor agonism, primary screen | Q96LB2 | MrgX1-HEK293 cells, Fluo-4 calcium fluorescence, agonist mode; stronger effect = higher value | 0.44% of 310,000 active | AID 588627 | B-score at 10 µM;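 active = calcium response B-score plate-corrected fluorescence ratio at least 3 library SD, with starting fluorescence B-score inside 5 SD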
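times = overnight plating, then 30 min 37 °C plus 30 min room-temperature dye loading | assay system = stable human MrgX1 HEK293 cell line | input = fifteen thousand cells per well | signal = kinetic calcium dye fluorescence, Fluo-4 NW | dosing = compound delivered in addition one of three | read-out = B-scored fluorescence response ratio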
RGS4 act: RGS4 potentiation or activation; HEK293 M3R/inducible RGS4, carbachol calcium flux Fluo4; stronger effect = lower value; B-score at 10 µM; 0.92% of 310,000 active; AID 463111;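 active = B-score of the integrated calcium signal more than 4 SD below the library mean, with starting fluorescence not abnormally high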;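 note: negative B-score means reduced calcium response which marks RGS4 activation or potentiation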
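Material: M3R-expressing HEK293 line, RGS4 induced by doxycycline | Schedule: Overnight RGS4 induction, 30 min dye load 37 °C, 20 min compound RT | Measured by: Fluo4 fluorescence kinetic imaging of calcium | Read-out: Integrated calcium ratio converted to B score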
MrgX1 antag: blocks BAM8-22 activation of human MrgX1 receptor; Q96LB2; B-score at 10 µM; 1.3% of 310,000 active; AID 588676; MRGX1-HEK293 calcium flux, Fluo-4, BAM8-22 antagonism; stronger effect = lower value;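 active = calcium-response B-score plate-corrected more than 3 library SD below zero, starting fluorescence within 5 deviations, no agonist response on first addition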;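 note: peak minus trough fluorescence over baseline after final BAM8-22 challenge near maximal dose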
RGS4 block: inhibitors of human RGS4; P49798; HEK293 M3R/RGS4 inducible, Fluo-4 calcium flux; stronger effect = higher value; triggered by carbachol at its EC20; B-score at 10 µM; 0.45% of 310,000 active;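 active = B-score, a plate-corrected calcium signal, over three deviations above library mean, with baseline fluorescence within five deviations of library mean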;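 note: RGS4 expression induced by doxycycline in cells with stable M3 receptor; B-score is computed from the integrated fluorescence ratio over baseline after carbachol; higher B-score means a larger calcium signal and so more RGS4 inhibition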
Target sequence (P49798 whole entry, looked up): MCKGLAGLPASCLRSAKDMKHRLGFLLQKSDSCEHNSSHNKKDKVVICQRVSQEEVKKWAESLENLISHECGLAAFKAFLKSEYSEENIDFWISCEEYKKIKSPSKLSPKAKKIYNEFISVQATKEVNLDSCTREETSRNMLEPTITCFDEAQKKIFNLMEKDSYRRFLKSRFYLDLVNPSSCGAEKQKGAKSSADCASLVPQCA
MrgX1 antag conf: reconfirmed antagonist of human MrgX1 receptor signaling; 19% of 2,300 active; remaining BAM8-22 calcium response % of control (stronger effect = lower value), % at 10 µM; MrgX1-HEK293, BAM8-22 calcium flux, Fluo-4; stronger effect = lower value; shares compounds with MrgX1 antag; AID 602420;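 active = remaining agonist calcium response no higher than 100% minus 3 SD of agonist-only control wells, with starting fluorescence near control levels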;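 note: agonist BAM8-22 given at a near maximal EC90 to ECmax level; peak minus minimum fluorescence divided by baseline after agonist addition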
HEK293 Ca flux: MrgX1 antagonist counter-screen hit in parental HEK293 cells. Fluo-4 calcium fluorescence, FDSS. shares compounds with MrgX1 antag. fluorescence ratio F(max-min)/F0 at 10 µM. 2% of 4,000 active;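 active = duplicate-averaged calcium fluorescence ratio at least three times the standard deviation of buffer wells, a nonspecific response in parental cells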
HEK293 Ca counter: activity in parental HEK293 cells without MrgX1 | parental HEK293 calcium flux, Fluo-4 fluorescence ratio; stronger effect = higher value | shares compounds with MrgX1 antag | 0.4% of 4,000 active | fluorescence ratio F(max-min)/F0 at 10 µM;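 active = calcium fluorescence ratio, averaged over duplicates, at least 3 SD of the buffer-well ratio, meaning a nonspecific response in receptor-free cells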;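 note: untransfected parental HEK293 lacking MrgX1 used as counterscreen for MrgX1 allosteric activators; fluorescence change taken during the second addition on a kinetic imager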
HEK293 Ca cntr2: activity in parental HEK293 cells lacking MrgX1 receptor; shares compounds with MrgX1 antag; AID 624115; Fluo-4 calcium fluorescence (FDSS); stronger effect = higher value; 8.7% of 4,000 active; fluorescence ratio F(max-min)/F0 at 10 µM;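 active = calcium fluorescence ratio at least three times the spread of buffer wells, meaning a non-specific response in parental cells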
An asterisk follows results filed as active; i = inactive; / = no result shown; ! = not confirmed by another sample. Only some compounds are listed: those with a hit (about 3.5% of all), similar ones and a draw of the others.

SMILES	MrgX1 allo act	MrgX1 ag	RGS4 act	MrgX1 antag	RGS4 block	MrgX1 antag conf	HEK293 Ca flux	HEK293 Ca counter	HEK293 Ca cntr2
C[n+]1c(/C=C/c2ccc(O)cc2)ccc2ccccc21	i	i	i	i	i	/	/	/	/
COC(=O)c1cc(Br)c(=O)n(Cc2ccc3c(c2)OCO3)c1	i	i	i	i	i	/	/	/	/
CCCCCCSc1cc(-c2nc3cc(C)ccn3c2NC2CCCCC2)ccc1OC	i	i	i	i	i	/	/	/	/
COc1ccc(NS(=O)(=O)c2cccc(C(=O)NCc3ccco3)c2)cc1	i	i	i	-6.5*	i	i	i	i	55*
CN1CCN(S(=O)(=O)c2cccc(C(=O)Nc3sc4c(c3-c3nc5ccccc5[nH]3)CCCC4)c2)CC1	i	i	i	-5.5*	i	55%*	i	i	i
CC(C)C(c1nnnn1C1CCCCC1)N1CCCc2ccccc21 (stereo not drawn)	i	i	i	i	i	/	/	/	/
COc1cccc(NC(=O)NNC(=O)c2ccc3c(c2)NC(=O)C(C)(C)O3)c1	i	i	i	i	i	/	/	/	/
CSc1ccccc1OCc1cc(C(=O)N2CCCC(C)C2)no1 (stereo not drawn)	i	i	i	-5.7*	i	i	i	i	i
CCCOC(=O)C1=C(C)NC2=C(C(=O)C(C(=O)OC)C(C)C2)C1c1ccc(N(CC)CC)cc1 (stereo not drawn)	i	i	i	-7.8*	i	i	i	i	i
CN(CC(=O)Nc1c(Cl)cccc1Cl)C(=O)C1CSC2(C)CCC(=O)N12 (stereo not drawn)	i	i	i	-6.8*	i	i	i	i	i
COc1ccc(/C=C/c2nc3cc(-c4ccccc4)ccc3o2)cc1O	i	i	i	-4.5*	i	i	i	i	i
CCCCCc1cc(=O)oc2c(C(CCN3CCCCC3)c3ccc(OC)cc3)c(OC)cc(OC)c12 (stereo not drawn)	i	i	i	i	i	/	/	/	/
O=C(O)CCS(=O)(=O)c1nc(-c2cccs2)cc(C(F)(F)F)n1	i	i	i	i	i	/	/	/	/
Cc1ccc(C(=O)N/C(=C\c2cccc([N+](=O)[O-])c2)C(=O)Nc2cccc(C(=O)O)c2)cc1	i	i	i	i	i	/	/	/	/
Cn1c(SCC(=O)Nc2ccc3c(c2)OCCO3)nnc1-c1ccco1	i	i	i	-4.9*	i	i	i	i	i
Cc1nn(C(C)C)c(C)c1CN1CCC(C(=O)Nc2cccc(-c3cccc(F)c3)c2)CC1	i	i	i	i	i	/	/	/	/
CCOC(=O)c1sc(=NC(=O)CCSc2ccccc2)n(C)c1C	i	i	i	i	i	/	/	/	/
CCOC(=O)c1cccc(NC(=O)CSc2nc(N)cc(N)n2)c1	i	i	i	-7.7*	i	i	i	i	i
CCOC(=O)c1c(-n2cnnn2)sc2c1CCCC2	i	i	i	i	i	/	/	/	/
Cc1nc(SCC(=O)Nc2ccc3c(c2)OCCO3)c2oc3ccccc3c2n1	i	i	i	-7.5*	i	i	i	i	i
CSc1nc(N2CCN(c3ccccc3)CC2)cc(N2CCN(c3ccccc3)CC2)n1	i	i	i	-5.5*	i	i	i	i	i
Cc1cc(C)c(S(=O)(=O)N2CCCc3ccccc32)c(C)c1	i	i	i	-7.1*	i	i	i	i	52*
CC(/C=C/c1ccccc1)NC(N)=O (stereo not drawn)	i	i	i	-5.8*	i	i	i	i	i
C[C@]12CCC[C@H](O1)c1c(cc3c(c1O)C(=O)c1c(O)cc(O)cc1C3=O)O2	i	i	i	-7.6*	i	i	0.64*	i	i
O=C(Nc1nc(-c2ccccc2)cs1)c1ccc(=O)[nH]c1	i	i	i	-4.8*	i	i	i	i	i
SMILES	MrgX1 allo act	MrgX1 ag	RGS4 act	MrgX1 antag	RGS4 block	MrgX1 antag conf	HEK293 Ca flux	HEK293 Ca counter	HEK293 Ca cntr2
Cc1nc2c(C#N)cnn2c2c1CCN(Cc1ccccc1)N2C	i	i	i	i	i	/	/	/	/
CC(C)CC(=O)N1CCN(c2ccc(NC(=O)c3ccco3)cc2)CC1	i	i	i	i	i	/	/	/	/
CC(C)(Oc1ccc(Cl)cc1)C(=O)OCC(=O)N1CCCC1	i	i	i	-13*	i	i	i	i	i
O=C(Cn1c(C(F)(F)F)nc2ccccc21)Nc1ccccc1N1CCOCC1	i	i	i	-9.3*	i	i	i	i	i
Cc1cccc2sc(NC(=O)c3ccc(Cl)s3)nc12	i	i	i	-7.1*	i	i	i	i	i
CCCNC(=O)c1cccc(NC(=O)C(C)C)c1	i	i	i	-7.3*	i	i	i	i	48*
Cc1cc(=O)oc2c3c(cc(OCC(=O)NCc4ccncc4)c12)OC(C)(C)CC3	i	i	i	-4.9*	i	76%*	i	i	i
Cc1cc(Nc2ccccc2)n(C(=O)c2ccccc2)n1	i	i	i	-6.8*	i	i	i	i	i
Cn1cnc(NCc2ccccc2)c1[N+](=O)[O-]	i	i	i	i	i	/	/	/	/
NS(=O)(=O)c1ccc(CCNC(=O)NC23CC4CC(CC(C4)C2)C3)cc1	i	i	i	i	i	/	/	/	/
O=C(Nc1ccc(OC(F)(F)F)cc1)Oc1ccccc1N1CCCCC1	i	i	i	-5.4*	i	i	i	i	i
C/C(=N\NC(=O)c1ccc(Cn2cc(Br)cn2)o1)c1cccc(NC(=O)C(C)(C)C)c1	i	i	i	i	i	/	/	/	/
CSCCC(=O)N(C)CC1CCCN(CCc2cccc(C(F)(F)F)c2)C1 (stereo not drawn)	i	i	i	i	i	/	/	/	/
O=C(OCCCOC(=O)c1ccc([N+](=O)[O-])o1)c1ccc([N+](=O)[O-])o1	i	i	i	i	i	/	/	/	/
